Measured values from ChEMBL document CHEMBL1772969, “Synthesis, structure-activity relationship, and antimalarial activity of ureas and thioureas of 15-membered azalides” (J Med Chem, 2011).

What was measured:
HepG2 = experiment: Cytotoxicity against human HepG2 cells after 1 to 4 hrs by MTS assay; format: cell-based
Procedure, shortened: (§1)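 HepG2 and THP-1 cells grown in RPMI 1640 with 10% FBS at 37 °C, 5% CO₂, and passaged twice weekly. Compounds applied as continuous exposure. Viability read by MTS reagent, 1–4 h incubation, absorbance at 490 nm; IC₅₀ derived.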

THP-1 = experiment: Cytotoxicity against human THP1 cells after 1 to 4 hrs by MTS assay; format: cell-based; procedure, shortened: as §1
[1] = Half life in mouse liver microsomes at 1 uM by LCMS analysis; format: ADME, Microsome
Procedure, shortened: (§2)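 Compound at 1 μM final with 0.5 mg/mL pooled human or mouse liver microsomes, 1.3 mM NADP, 3.3 mM MgCl₂, 0.1 M PBS pH 7.4. Reaction started with 1 U/mL G6PD, shaken at 37 °C. Aliquots quenched with cold acetonitrile at 0, 10, 20, 30 and 60 min and quantified by LCMS. t₁/₂ taken from log plot of total ion chromatogram area remaining.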

Plasmodium falciparum [2] = experiment: Antimalarial activity against chloroquine/pyrimethamine-resistant Plasmodium falciparum W2 after 48 hrs by [3H]hypoxanthine incorporation assay; format: functional, organism-based
Procedure, shortened: (§3)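 [3H]hypoxanthine incorporation assay (Desjardins method, Milhous modification) with 48 h drug exposure. Compounds and controls were 2-fold diluted across 11 concentrations. IC50 was fitted by nonlinear logistic dose-response. Values are averaged where multiple results were generated, with relative errors usually <30%.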

Plasmodium falciparum [3] = experiment: Antimalarial activity against chloroquine-sensitive Plasmodium falciparum D6 after 48 hrs by [3H]hypoxanthine incorporation assay; format: functional, organism-based; procedure, shortened: as §3
Plasmodium falciparum [4] = experiment: Antimalarial activity against multidrug-resistant Plasmodium falciparum TM91C235 after 48 hrs by [3H]hypoxanthine incorporation assay; format: functional, organism-based; procedure, shortened: as §3
[5] = Half life in human liver microsomes at 1 uM by LCMS analysis; format: ADME, Microsome; procedure, shortened: as §2

Structure (SMILES) | IC50 (HepG2) [nM] | IC50 (THP-1) [nM] | half-life at 1 µM [1] [h] | IC50 (Plasmodium falciparum [2]) [nM] | IC50 (Plasmodium falciparum [3]) [nM] | IC50 (Plasmodium falciparum [4]) [nM] | half-life at 1 µM [5] [h]
CC[C@H]1OC(=O)[C@H](C)[C@@H](O[C@H]2C[C@@](C)(OC)[C@@H](O)[C@H](C)O2)[C@H](C)[C@@H](O[C@@H]2O[C@H](C)C[C@H](N(C)C)[C@H]2O)[C@](C)(O)C[C@@H](C)CN(CCNC(=O)Nc2cccc3ccccc23)[C@H](C)[C@@H](O)[C@]1(C)O | 35000 | 14000 | > 2 | 79 | 142 | 42 | > 2
CC[C@H]1OC(=O)[C@H](C)[C@@H](O[C@H]2C[C@@](C)(OC)[C@@H](O)[C@H](C)O2)[C@H](C)[C@@H](O[C@@H]2O[C@H](C)C[C@H](N(C)C)[C@H]2O)[C@](C)(O)C[C@@H](C)CN(CCNC(=S)Nc2cccc3ccccc23)[C@H](C)[C@@H](O)[C@]1(C)O | 20000 | 9000 | > 2 | 99 | 225 | 130 | > 2
CC[C@H]1OC(=O)[C@H](C)[C@@H](O[C@H]2C[C@@](C)(OC)[C@@H](O)[C@H](C)O2)[C@H](C)[C@@H](O[C@@H]2O[C@H](C)C[C@H](N(C)C)[C@H]2O)[C@](C)(O)C[C@@H](C)CN(CCNC(=S)NCCc2ccccc2)[C@H](C)[C@@H](O)[C@]1(C)O | 9000 | 4000 | > 2 | 102 | 203 | 128 | > 2
CC[C@H]1OC(=O)[C@H](C)[C@@H](O[C@H]2C[C@@](C)(OC)[C@@H](O)[C@H](C)O2)[C@H](C)[C@@H](O[C@@H]2O[C@H](C)C[C@H](N(C)C)[C@H]2O)[C@](C)(O)C[C@@H](C)CN(CCCN(CCC#N)C(=O)Nc2cccc3ccccc23)[C@H](C)[C@@H](O)[C@]1(C)O | – | – | > 2 | 1380 | 523 | 255 | > 2
CCNC(=O)NCCN1C[C@H](C)C[C@@](C)(O)[C@H](O[C@@H]2O[C@H](C)C[C@H](N(C)C)[C@H]2O)[C@@H](C)[C@H](O[C@H]2C[C@@](C)(OC)[C@@H](O)[C@H](C)O2)[C@@H](C)C(=O)O[C@H](CC)[C@@](C)(O)[C@H](O)[C@H]1C | – | – | > 2 | 4930 | 3620 | 978 | > 2
CC[C@H]1OC(=O)[C@H](C)[C@@H](O[C@H]2C[C@@](C)(OC)[C@@H](O)[C@H](C)O2)[C@H](C)[C@@H](O[C@@H]2O[C@H](C)C[C@H](N(C)C)[C@H]2O)[C@](C)(O)C[C@@H](C)CN(CCNC(=O)NC(C)C)[C@H](C)[C@@H](O)[C@]1(C)O | – | – | > 2 | 2060 | 1400 | 717 | > 2
CC[C@H]1OC(=O)[C@H](C)[C@@H](O[C@H]2C[C@@](C)(OC)[C@@H](O)[C@H](C)O2)[C@H](C)[C@@H](O[C@@H]2O[C@H](C)C[C@H](N(C)C)[C@H]2O)[C@](C)(O)C[C@@H](C)CN(CCCNC(=O)NC(C)C)[C@H](C)[C@@H](O)[C@]1(C)O | – | – | > 2 | > 5700 | > 1420 | > 5700 | > 2
CC[C@H]1OC(=O)[C@H](C)[C@@H](O[C@H]2C[C@@](C)(OC)[C@@H](O)[C@H](C)O2)[C@H](C)[C@@H](O[C@@H]2O[C@H](C)C[C@H](N(C)C)[C@H]2O)[C@](C)(O)C[C@@H](C)CN(CCCN(CCC#N)C(=O)Nc2ccc3ccccc3c2)[C@H](C)[C@@H](O)[C@]1(C)O | – | – | > 2 | 178 | 118 | 116 | > 2
CC[C@H]1OC(=O)[C@H](C)[C@@H](O[C@H]2C[C@@](C)(OC)[C@@H](O)[C@H](C)O2)[C@H](C)[C@@H](O[C@@H]2O[C@H](C)C[C@H](N(C)C)[C@H]2O)[C@](C)(O)C[C@@H](C)CN(CCCN(CCC#N)C(=O)NC(C)C)[C@H](C)[C@@H](O)[C@]1(C)O | – | – | > 2 | > 13400 | > 13400 | 1270 | > 2
